Experimental data reported in ChEMBL document CHEMBL1132419 (J Med Chem, 1999).

Columns and labels:
Plasmodium falciparum = assay: Antimalarial activity against chloroquine-sensitive Plasmodium falciparum NF54; format: functional, organism-based
Mus musculus [1] = assay: In vivo antimalarial activity against Plasmodium berghei N on subcutaneous administration.; format: functional; conditions: sc
How it was run: (§1)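 Mice, 5 per dose group, given 1, 3, 10 or 30 mg/kg once daily for 4 days by the route stated; ED values derived from the four-dose series.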

Mus musculus [2] = assay: In vivo antimalarial activity against Plasmodium berghei N on oral administration.; format: functional; how it was run: as §1
Plasmodium berghei = assay: Antimalarial activity against Plasmodium berghei N; conditions: Mus musculus

SMILES	IC50 (Plasmodium falciparum) [nM]	ED90 (Mus musculus [1]) [mg/kg]	further results
COc1ccc([C@@H]2O[C@@H]3OC4(C)CC[C@H]5[C@H](C)CC[C@@H]([C@H]2C)[C@@]35OO4)c(OC)c1 (single isomer, unassigned)	4.2		
Cc1ccc([C@@H]2O[C@@H]3OC4(C)CC[C@H]5[C@H](C)CC[C@@H]([C@H]2C)[C@@]35OO4)o1 (single isomer, unassigned)	5.2	2	ED50 (Mus musculus [1]): 0.9 mg/kg; ED50 (Mus musculus [2]): 15.5 mg/kg; ED90 (Mus musculus [2]): 43 mg/kg
CCc1ccc([C@@H]2O[C@@H]3OC4(C)CC[C@H]5[C@H](C)CC[C@@H]([C@H]2C)[C@@]35OO4)o1 (single isomer, unassigned)	8.6		
C[C@H]1[C@H](c2cccs2)O[C@@H]2OC3(C)CC[C@H]4[C@H](C)CC[C@@H]1[C@@]24OO3 (single isomer, unassigned)	5.1		
C[C@H]1[C@H](c2cccn2Cc2ccccc2)O[C@@H]2OC3(C)CC[C@H]4[C@H](C)CC[C@@H]1[C@@]24OO3 (single isomer, unassigned)	16		
C[C@H]1[C@H](c2ccc(C(C)(C)C)o2)O[C@@H]2OC3(C)CC[C@H]4[C@H](C)CC[C@@H]1[C@@]24OO3 (single isomer, unassigned)	10		
C[C@H]1[C@H](c2cccn2C)O[C@@H]2OC3(C)CC[C@H]4[C@H](C)CC[C@@H]1[C@@]24OO3 (single isomer, unassigned)	4.6	1.2	ED50 (Mus musculus [1]): 0.7 mg/kg; ED90 (Mus musculus [2]): 8.5 mg/kg
C=CCOc1ccc([C@@H]2O[C@@H]3OC4(C)CC[C@H]5[C@H](C)CC[C@@H]([C@H]2C)[C@@]35OO4)c(OCC=C)c1 (single isomer, unassigned)	6.6		
CCO[C@H]1O[C@@H]2O[C@@]3(C)CC[C@H]4[C@H](C)CC[C@@H]([C@H]1C)[C@@]24OO3 [ARTEMOTIL]		0.5	ED50 (Plasmodium berghei): 0.3 mg/kg; ED50 (Mus musculus [1]): 0.3 mg/kg
CSc1ccc(C#[C][Al]([CH3])[CH2][C@@H]2O[C@@H]3O[C@]4(C)CC[C@H]5[C@H](C)CC[C@@H]([C@H]2C)[C@@]35OO4)cc1	8.4		
C[C@H]1[C@H](c2cccn2Cc2ccco2)O[C@@H]2OC3(C)CC[C@H]4[C@H](C)CC[C@@H]1[C@@]24OO3 (single isomer, unassigned)	9.4		
C[C@H]1[C@H](c2cn(C)c3ccccc23)O[C@@H]2OC3(C)CC[C@H]4[C@H](C)CC[C@@H]1[C@@]24OO3 (single isomer, unassigned)	4		
COc1ccc2cc([C@@H]3O[C@@H]4OC5(C)CC[C@H]6[C@H](C)CC[C@@H]([C@H]3C)[C@@]46OO5)c(OC)cc2c1 (single isomer, unassigned)	9		
CCN(CC)CCCC(C)Nc1ccnc2cc(Cl)ccc12 (stereo unspecified) [CHLOROQUINE]		3.1	
C[C@H]1[C@H](c2ccco2)O[C@@H]2OC3(C)CC[C@H]4[C@H](C)CC[C@@H]1[C@@]24OO3 (single isomer, unassigned)	1.4	2	ED90 (Mus musculus [2]): 24 mg/kg
CCOC(=O)Cn1cccc1[C@@H]1O[C@@H]2OC3(C)CC[C@H]4[C@H](C)CC[C@@H]([C@H]1C)[C@@]24OO3 (single isomer, unassigned)	9.1		
COc1cc(OC)c([C@@H]2O[C@@H]3OC4(C)CC[C@H]5[C@H](C)CC[C@@H]([C@H]2C)[C@@]35OO4)c(OC)c1 (single isomer, unassigned)	7.8		
C[C@@H]1CC[C@H]2[C@@H](C)C(=O)O[C@@H]3O[C@@]4(C)CC[C@@H]1[C@]32OO4 [ARTEMISININ]		8.5	ED50 (Mus musculus [1]): 3 mg/kg
C[C@H]1[C@H]([CH2][Al]([CH3])[C]#Cc2ccc(F)cc2)O[C@@H]2O[C@]3(C)CC[C@H]4[C@H](C)CC[C@@H]1[C@@]24OO3	8.3		
